Published values pooled from the literature.
Lines come from different studies, so protocols differ.

COc1ccc(Cc2[nH]/c(=N/C(=O)C34CC5CC(CC(C5)C3)C4)n(C)c2-c2ccc(OC(=O)c3ccccc3)c(OC)c2)cc1  IC50 (Hepatitis B virus; viral replication, inhibitor; HePAD38): 9.82 µM
CN(C)c1ccc(-c2c(C(N)=O)c(N)n(N)c(=O)c2C#N)cc1  inhibition zone (Saccharomyces cerevisiae; microbial growth, well diffusion; ATCC9763; 500 µg/mL): 13 mm
O=C(NC(=S)Nc1cccc(O)c1)c1cccs1  IC50 (Leishmania tropica; parasite growth, resazurin; promastigote): 0.48 µM
Cc1c(C(=O)O)ccc2c3n(nc12)[C@@H]1[C@H](C3)N(CC2CC2)[C@@]2(C(=O)Nc3cc(Cl)ccc32)[C@H]1c1cccc(Cl)c1F  IC50 (NUGC-4; cell growth or viability, resazurin): 0.012 µM
O=C(NC(=S)Nc1ccccc1O)c1ccco1  IC50 (Leishmania tropica; parasite growth, resazurin; promastigote): 4.19 µM
Nc1ccc(/C=C/C(=O)N2CCc3c(oc4c(-c5ccc(F)cc5)cc(-c5ccc(C(=O)N6CCC(F)(F)CC6)nn5)cc34)C2)cn1  IC50 (PANC-1; cell growth or viability, CCK-8; 72 h): > 20 µM
N#Cc1c(-c2ccc(Cl)cc2Cl)c(C(N)=S)c(N)n(N)c1=O  inhibition zone (Saccharomyces cerevisiae; microbial growth, well diffusion; ATCC9763; 500 µg/mL): 11 mm
Nc1ccc(/C=C/C(=O)NCc2cc3cc(-c4ccc(C(=O)N5CCC(F)(F)CC5)cc4)cc(-c4ccc(F)cc4)c3o2)cn1  IC50 (PANC-1; cell growth or viability, CCK-8; 72 h): > 20 µM
C=CC(=O)Nc1cc(Nc2nccc(-c3cn(C)c4ccccc34)n2)c(OC)cc1N(C)CCN(C)C  IC50 (PANC-1; cell growth or viability, MTS; 72 h): 7.14 µM
CC(=O)Oc1ccc(-c2c(C(N)=O)c(N)n(N)c(=O)c2C#N)cc1  inhibition zone (Saccharomyces cerevisiae; microbial growth, well diffusion; ATCC9763; 500 µg/mL): 9 mm
C=CC(=O)NC1CCN(c2ncc3ncnc(Nc4ccc(Oc5ccc6c(c5)ncn6C)c(C)c4)c3n2)CC1  EC50 (PANC-1; cell growth or viability): 1.8 µM
O=C(NC(=S)Nc1ccccn1)c1ccco1  IC50 (Leishmania tropica; parasite growth, resazurin; promastigote): 0.94 µM
